# Assay results of several laboratories.
# Target: Sodium-dependent dopamine transporter (SLC6A3, Homo sapiens, UniProt Q01959)
SMILES,effect on,action,method,measurement,value
Fc1ccccc1C(Cc1ccccc1)N1CCCC1 (stereo not shown),ligand displacement,,radioligand,Ki,0.327 µM
NCCc1ccc(Oc2ccc(O)cc2)c(I)c1,ligand displacement,,radioligand,IC50,0.8 µM
CNC(C)(C)C(=O)c1ccccc1,calcium signal,agonist,fluorescence,EC50,0.59 µM
CC(NCc1ccccc1)C(=O)c1ccc2c(c1)OCO2 (stereo not shown),ligand displacement,,radioligand,Ki,< 0.1 µM
C[C@@H](CN1CCC(Cc2ccccc2)CC1)[C@@H](O)c1ccc(O)cc1 (relative stereo),ligand displacement,,radioligand,Ki,6 µM
CCC[C@@H](C(=O)c1ccc(C)cc1)N1CCCC1,transporter uptake,inhibitor,radiometric,IC50,0.0062 µM
CN[C@@H](C)C(=O)c1ccccc1,calcium signal,agonist,fluorescence,EC50,0.24 µM
CNc1nc2cc(OCCCCN3CCN(c4cccc(Cl)c4Cl)CC3)ccc2s1,ligand displacement,,radioligand,Ki,2.8 µM
CN[C@]1(c2ccccc2Cl)CCCCC1=O,ligand displacement,,radioligand,IC50,> 100 µM
CN1[C@H]2CC[C@@H]1[C@@H](c1cc(-c3ccccc3)no1)[C@H](OC(c1ccc(F)cc1)c1ccc(F)cc1)C2,ligand displacement,,radioligand,Ki,0.028 µM
